Measurements published in the EternaBench riboswitch data.

Test system: MS2 coat protein
Experiment: apparent Kd, MS2 coat protein; higher = weaker binding; RNA-MaP array; FMN 200 µM where present
How it was run: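 The apparent Kd is the median of filtered binding-curve fits, one per cluster, to green signal normalised to red-channel RNA signal and control-cluster median Fmax. The clusters were on Illumina sequencing chips, and stalled E. coli RNA polymerase had transcribed the designs on them. Titration used SNAP-549-labelled MS2 coat protein from 0.7 or 1.5 nM, doubling to 3 µM, without and then with constant ligand, in 100 mM Tris-HCl pH 7.5, 80 mM KCl, 4 mM MgCl2, BSA, DTT, yeast tRNA and Tween-20.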

[1] = designed as: ON switch for flavin mononucleotide, no ligand
[2] = ligand present: flavin mononucleotide, designed as: ON switch for flavin mononucleotide
[3] = designed as: OFF switch for flavin mononucleotide, no ligand
[4] = ligand present: flavin mononucleotide, designed as: OFF switch for flavin mononucleotide

Row | Sequence | apparent Kd [1] | apparent Kd [2] | apparent Kd [3] | apparent Kd [4]
1 | GCUGUCGCAUGAGGAUAUGGUCAGGUUUCCUGACCAGAAGGCAUGUCAAUAGACAUGAGGAUCACCCAUGUAGUAAAGACAGCA | 447 nM | 36.4 nM | – | –
2 | AUCGUAACUUCGUGUCCACAUGAGGAUCACCCAUGUGCUACAAGAAGGGCCCGGGUCGGGUUAGGGCAGGAUAUUGUGUGCACA | – | – | 9.15 nM | 19.1 nM
3 | GUUUAGUGAGGAUAUGUGGCUUCGAUCGUGCGAGGGCGGCUACAGAAGGCACAUGAGGAUCACCCAUGUUCCUC | – | – | 155 nM | 428 nM
4 | CUAUGUUAGCAGGAUAUGCCAUUAUUCCUUUACGCAGAAGGGCUUACAUGAGGAUCACCCAUGUUACAUUUCAU | – | – | 14.1 nM | 29.8 nM
5 | UUGGAUGUUGAGGAUAUGCUGGUGUUUAUUAUAGCAGAAGGCGAUACAUGAGGAUCACCCAUGUUCAUGGCUUU | – | – | 12.8 nM | 15.2 nM
6 | AGUGUCGGCACAGGAUAUGAGAUGCCGGCAGACAUGAGGAUCACCCAUGUAAGCGAACCAGGCAGUCAGAAGGGUGAUCGACGA | 119 nM | 26.9 nM | – | –
7 | GCGUCAGAAUUAAUUGUGACAGACAGAAGGCAAUAGUAUGUGACCGACAUGAGGAUCACCCAUGUUGAGGAUAUGUAUUGACGC | – | – | 5.26 nM | 6.53 nM
8 | GGGUACAUCGGAGGAUAUCAUGUAAGUACAUGAGGAUCACCCAUGUCGAUGGAGACAUCGGAGAUUGAGAAGGCCGAUGUACCG | 152 nM | 8.71 nM | – | –
9 | UCAUAACAUGAGGAUCACCCAUGUCAGGAUAUGAUACUAUGUACUUCGGUACAUAGUAUCAGAAGGGACAUACU | – | – | 96.8 nM | 153 nM
10 | AAACCGUGUGGAGGAUAUGCAGUUGAGGUAAGGCGGCAGCUCUAUACGACAGCAGAAGGCCACAUGAGGAUCACCCAUGUAGGU | – | – | 122 nM | 53.2 nM
11 | AUUAGUAUCUAGGAUAUCUAGUACAUAGUAUCUAGAGAAGGAGAUACAUGAGGAUCACCCAUGUUCUGUGAUCU | – | – | 204 nM | 44.4 nM
12 | AGGUGACAUGAGGAUCACCCAUGUCAGGAUAUAUACACCGCCGGCGUGAAGCCAGCGGAUAGAAGGGACAAAAU | – | – | 15.4 nM | 16.9 nM
13 | UUGCGGUAGGAGAAGGACAGAGGCUUAAUUACAUACAUGAGGAUCACCCAUGUAGGAUAUCCUACCUAACGCGGACUCCUCCUG | – | – | 6.82 nM | 7.25 nM
14 | UUAUUAUGUGUAGGAUAUGCAUAUUCUUAUUAUGCAGAAGGACAUGAGGAUCACCCAUGUAUAUUAUUAUUAUAUAUUAUAUAU | – | – | 14.6 nM | 13.1 nM
15 | GUACUACAUGAGGAUCACCCAUGUGAGGAUAUGCGAAUUUCAUCAAAAGAUGAAAUUUGCAGAAGGCACAGUAC | – | – | 31.2 nM | 29 nM
16 | UUUUUUUUAGUAAGGAUAUGAUGCAGGAAACUGCGUCAGAAGGUACAUGAGGAUCACCCAUGUUAAUUUUUUUU | – | – | 17.2 nM | 22.4 nM
17 | AGGAUCUCAGUCAGGAUAUGUGUCUUCAAAGUACGGCAGAAGGGACAUGAGGAUCACCCAUGUUAGCCACCUUU | – | – | 26.6 nM | 69.1 nM
18 | GUUAAGGUAGGAUAUACGAUAAUAUAGGGUAGAUAUAGAACACAUGAGGAUCACCCAUGUAGAAGGACCAAUUG | – | – | 29.5 nM | 88.9 nM
19 | GCAUUGAUAACAGGAUAUAUGAAUCCUACAUGAGGAUCACCCAUGUAGGUGAUCAGCCGUGAUUAGUAGAAGGGUUAUCAAUGC | 13 nM | 6.49 nM | – | –
20 | GCUAGUCAUGUCAGGAUAUGCUGAACCUUGGUUCAGCAGAAGGGACAUGAGGAUCACCCAUGUGCCUAACUAGC | – | – | 42.1 nM | 402 nM
21 | GCUGGGUCAGGAUAUACGAGAUCGAAAGAUCGAAGAUCCGUACAUGAGGAUCACCCAUGUAGAAGGGACUGGGC | – | – | 21.4 nM | 44.7 nM
22 | UGAUAGGACAGAGGAUAUACGUGCUAGAGAUACUAGCAAAGUUUCCUCACAUGAGGAUCACCCAUGUAGAAGGCUGUCCUAUCU | – | – | 24.9 nM | 521 nM
23 | CGCACUUAUAGAGGAUAUGUUGUACAUGAGGAUCACCCAUGUGUUUUUGUAUCAAUAUUAGUGAAACAGAAGGCUAUUUGUGCG | – | – | 5.76 nM | 4.96 nM
24 | UAACGCGCAUGCAAGGAUAUGUGCAGAGCUACAUGAGGAUCACCCAUGUGGUUAUGCUAUUGAAAACAGAAGGUGCCCUCGCUCA | 25.8 nM | 24.3 nM | – | –
25 | UAAAUUAUCAAGAAGGCUAACAUGAGGAUCACCCAUGUUGUACAUGGAUAUAGAGGAUAUUGCUAAUAAUUAUUUAUCAUAAUU | – | – | 15.3 nM | 14.8 nM
26 | GCAGCACUUUAUUACAUGAGGAUCACCCAUGUCGAUUGUUAUGAGGAUAUGCAUCGGAUGAAGAUGCAGAAGGCAUUGUGCUGC | 7.24 nM | 6.04 nM | – | –
27 | AUGGAUAUCACAGGAUAUGCCAGGGAUACCCUGGCAGAAGGGUGAUCCAUCCUAUGUAAAUACAUGAGGAUCACCCAUGUGUCC | 51.7 nM | 43.6 nM | – | –
28 | UUGUUGUAUGUAGGAUAUGCAUAUUAUUAUUGUGCAGAAGGACAUGAGGAUCACCCAUGUAUAUUAUUAUUAUAUAUUAUAUAU | – | – | 35.3 nM | 54.3 nM

Row | Sequence | apparent Kd [1] | apparent Kd [2] | apparent Kd [3] | apparent Kd [4]
29 | UGGUACUAGGGAGGAUAUGGGAAGAUACAUGAGGAUCACCCAUGUUUAAGAAUGCCGAGAGACAACUAGAAGGCCCUAGUACCU | 240 nM | 22.2 nM | – | –
30 | CAUAUAGUUUGAGGAUAUUCAUGCACUGUAUACGGAGAAGGCAAACUAUCAUGUGGACAUGAGGAUCACCCAUGUAGUGACCAG | 54.2 nM | 41 nM | – | –
31 | GAUUAACAUGAGGAUCACCCAUGUGAGGAUAUGAACUUGCCCACUUUCCCUUUAGAGUUUAGAAGGCGCAUUCU | – | – | 29.8 nM | 30.6 nM
32 | AUGCUAUACGAAGGAUAUGGUUACAUGAGGAUCACCCAUGUUAUGAUUGGUUACUUGUUUAGUUUCCAGAAGGUCGUAUAGCUA | – | – | 58.1 nM | 232 nM
33 | UGUGUCAUCGAGAAGGCCUCAACAUGAGGAUCACCCAUGUUGUAAUAUGGGAGGAUAUCGAUGAUACAGCUACGUUUCGUAGCU | 19.2 nM | 5.78 nM | – | –
34 | AGAACGUCAGGAUAUCGAACAACAAGUAAAUAGAGAAGAAGCGAGAAGGGACAUGAGGAUCACCCAUGUAAGAA | – | – | 57.6 nM | 45.3 nM
35 | CCGAUUAGCACAGGAUAUGGGAACUCGUAAUUCCCAGAAGGGUGAGCCAAUACAUGAGGAUCACCCAUGUGCGGUAGGUCGGGA | 40.5 nM | 51 nM | – | –
36 | UUCCUGUCAGGAUAUGACUAGAUGCACGUUAGUGUGUUUACUUAGAAGGGACAUGAGGAUCACCCAUGUAGUCC | – | – | 36.2 nM | 33 nM
37 | UUAAAUCAUGUAGGAUAUGCAUGGCGAAGCUACGCAGAAGGACAUGAGGAUCACCCAUGUUAAAGCUACCGUAUACGGUGGCAA | – | – | 131 nM | 174 nM
38 | GGCUCGCAGCUAGGAUAUGGGCGGUCACAUGAGGAUCACCCAUGUCAACAUCAAAACCAGAUUAACCAGAAGGAGCUGCGGGUU | 33.5 nM | 739 nM | – | –
39 | GUAAGUACGAGAGGAUAUUGACAUGAGGAUCACCCAUGUAUUUGGGAGUGUUCACUGAAUUCUUACGAGAAGGCUCGUACAUAC | – | – | 218 nM | 242 nM
40 | CUGACGGCGACGACAUUUCCAGAACCAGAAGGUGAAGUCAACAUGAGGAUCACCCAUGUCUAUAUCAAGGAUAUGGUAGUGGGC | 301 nM | 92.2 nM | – | –
41 | UUCUUACAUGAGGAUCACCCAUGUCAGGAUAUCUCCUCACUGCGCUUGCGCAGUGAAUAGAGAAGGGACAGGCU | – | – | 51.3 nM | 43.8 nM
42 | GCCAUCGCAUGAGGAUAUGCUCCCGUUUCGGGAGCAGAAGGCAUGUCAAAAGACAUGAGGAUCACCCAUGUAGUUAAGAUGGCA | 122 nM | 7.89 nM | – | –
43 | UCUGCCGCCGUGAGGAUAUGCCCAAACAAAAGCGGGCAGAAGGCACAUGAGGAUCACCCAUGUCCCGCGGUUUU | – | – | 18.5 nM | 37 nM
44 | AAGUCGGUAGAUAAUAAUGAUUACAUGAGGAUCACCCAUGUAUAGGAUAUCGUCAGGAAUACUGACGAGAAGGAUACAUCCGAC | – | – | 17.6 nM | 30 nM
45 | AGGUACAUCGGAGGAUAUCAUGUAAAUACAUGAGGAUCACCCAUGUCGAUGGAGACAUCGGAGAUUGAGAAGGCCGAUGUACCG | 152 nM | 8.62 nM | – | –
46 | UUUAGAUUCAGAGGAUAUUGAUGUUGUAUUUUACAAGAAGGCUGAUUGGUUUGAAUUGUUUUUUAACAUGAGGAUCACCCAUGU | 28.5 nM | 20.7 nM | – | –
47 | CUAGAGGAUUAAGGAUAUGCAGAGAGAUCAUGCGCGUCGCGCACAUGAGGAUCACCCAUGUAAGAGCAGAAGGUAACUAUGAUC | – | – | 18.3 nM | 16.6 nM
48 | AUAAUACAUGAGGAUCACCCAUGUAAUUUAACUUGUAAGAUCAAGGAUAUCAGCUCGAAUAGAGCUGAGAAGGUGAUCACAUGU | 169 nM | 295 nM | – | –
49 | CUGAGGUCAGGAUAUGCAUGGCGGGACUUGCGUCGUGGCGUGGAGAAGGGACAUGAGGAUCACCCAUGUGGAGG | – | – | 117 nM | 99.8 nM
50 | UGGUACUAGGGAGGAUAUGGGAAGAUACAUGAGGAUCACCCAUGUUUAAGACUGCCGAGAGGCAACUAGAAGGCCCUAGUACCU | 624 nM | 27.4 nM | – | –
51 | AAAUAACAUGAGGAUCACCCAUGUGCUGGAUAUGCAGGAUAUGGGCGGCGGGAGCGCGGCCCAGAAGGGCAGCUCC | 100 nM | 113 nM | – | –
52 | AUCAGCUCGUCAGGAUAUACGUCACUGCUUCGGCAGUGUAUUAAGAUCACAUGAGGAUCACCCAUGUAGAAGGGACGAGCUGAU | – | – | 21.7 nM | 226 nM
53 | CGAUGGCAUGUAGGAUAUCGAGCUCAAAGAGCUCGAGAAGGACAUGAGGAUCACCCAUGUGCUCACAGACAGUGAGCGCUAUCG | – | – | 31.2 nM | 156 nM
54 | AAACCCUGAGGAUAUACAUAACAACAAAGCCUCACGUGCCAACAUGAGGAUCACCCAUGUAGAAGGCAGGCCAA | – | – | 12.8 nM | 41.7 nM
55 | GUGCUCGUGUGAGGAUAUGCUUCCGUUUCGGCUGCAGAAGGUACUAUUAUACAUGAGGAUCACCCAUGUCGCUUUUCUCCGGUG | 26.6 nM | 27.5 nM | – | –
